Source: ChEMBL document CHEMBL1156262, “Substituted benzothiophene or benzofuran derivatives as a novel class of bone morphogenetic protein-2 up-regulators: synthesis, structure-activity relationships, and preventive bone loss efficacies in senescence accelerated mice (SAMP6) and ovariectomized rats” (J Med Chem, 2010)
Active and inactive are the calls of the source. No cut-off for these calls is given here.

How the values were obtained:
Mus musculus [1] = experiment: Induction of bone formation in SAMP6 mouse right femora assessed as trabecular bone volume percentage at 30 mg/kg/day, po measured after 3 months by bone histomorphometry; type: functional, Trabecula
Summary of the method: (§1)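 SAMP6 mice, 5 months old, n = 5 per group (3 male, 2 female), randomized by initial BMD. Given compound in 0.5% methylcellulose by gavage daily for 3 months. Proximal third of the right femur fixed in 4% paraformaldehyde, cut as undecalcified sections, and scored by image analysis for histomorphometry.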

Rattus norvegicus [2] = experiment: Toxicity in rat assessed as pathological changes in spleen at 150 mg/kg/day, po after 3 months by histomorphology; type: organism-based; design: route oral; conditions: in vivo
Summary of the method: (§2)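 Rats, n = 7, given oral doses of 150 mg/kg/day for 3 months. Heart, liver, spleen, lung and kidney examined histologically for pathological change.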

Rattus norvegicus [3] = experiment: Toxicity in rat assessed as pathological changes in kidney at 150 mg/kg/day, po after 3 months by histomorphology; type: organism-based; design: route oral; conditions: in vivo; summary of the method: as §2
Rattus norvegicus [4] = experiment: Induction of bone formation in ovariectomized rat assessed as decrease in trabecular resorption surface percentage at 7.5 mg/kg/day, po after 3 months; type: functional, organism-based; conditions: Trabecula
Summary of the method: (§3)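 Female rats (205–235 g) randomized by body weight, n = 7 per group: sham, ovariectomized with vehicle, ovariectomized with raloxifene 5 mg/kg/day, and ovariectomized with compound at 7.5, 15 or 30 mg/kg/day. All dosing oral for 3 months. Undecalcified proximal tibia sections analysed by histomorphometry, with comparisons against the sham and ovariectomized groups.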

Mus musculus [5] = experiment: Toxicity in SAMP6 mouse assessed as pathological changes in spleen at 30 mg/kg/day, po after 3 months by histomorphology; type: organism-based; design: route oral; conditions: in vivo
Summary of the method: (§4)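 SAMP6 mice, n = 5 per group, dosed orally at 30 mg/kg/day in 0.5% methylcellulose for 3 months. Heart, liver, spleen, lung and kidney harvested, weighed and examined histologically. Organ/body weight indexes, body weight, and 24 h water and food intake (g/g body weight) compared with vehicle controls.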

Rattus norvegicus [6] = experiment: Toxicity in rat assessed as pathological increase in body weight at 150 mg/kg/day, po after 3 months; type: organism-based; design: route oral; conditions: in vivo
Summary of the method: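 Female rats (n = 7) were dosed orally once daily at 150 (mg/kg)/day for 3 months. Body weight, behaviour and fur were observed throughout. At the end, hearts, livers, spleens, lungs and kidneys were sectioned for histological examination of pathological changes.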

Mus musculus [7] = experiment: Induction of bone mineral density in SAMP6 mouse assessed as left hind leg BMD at 30 mg/kg/day, po measured after 3 months; type: functional
Summary of the method: (§5)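 SAMP6 mice, 5 months old, n = 5 per group, given compound in 0.5% methylcellulose by gavage daily. Dual-energy X-ray absorptiometry under pentobarbital anaesthesia (50 mg/kg ip), animals prone, at 0, 4, 8 and 12 weeks of treatment. Regions of interest were whole body, spine and left hind leg.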

Mus musculus [8] = experiment: Toxicity in SAMP6 mouse assessed as pathological changes in liver at 30 mg/kg/day, po after 3 months by histomorphology; type: organism-based; design: route oral; conditions: in vivo; summary of the method: as §4
Rattus norvegicus [9] = experiment: Induction of bone formation in ovariectomized rat assessed as increase in trabecular bone volume percentage at 7.5 mg/kg/day, po after 3 months; type: functional, organism-based; conditions: Trabecula; summary of the method: as §3
Mus musculus [10] = experiment: Toxicity in SAMP6 mouse assessed as increase in body weight at 30 mg/kg/day, po after 3 months; type: organism-based; design: route oral; conditions: in vivo; summary of the method: as §4
Mus musculus [11] = experiment: Induction of bone formation in SAMP6 mouse right femora assessed as average osteoid width at 30 mg/kg/day, po measured after 3 months by bone histomorphometry; type: functional; summary of the method: as §1
Mus musculus [12] = experiment: Toxicity in SAMP6 mouse assessed as change in 24 hrs food consumption at 30 mg/kg/day, po after 3 months; type: organism-based; design: route oral; conditions: in vivo; summary of the method: as §4
Rattus norvegicus [13] = experiment: Toxicity in rat assessed as pathological changes in heart at 150 mg/kg/day, po after 3 months by histomorphology; type: organism-based; design: route oral; conditions: in vivo; summary of the method: as §2
Mus musculus [14] = experiment: Toxicity in SAMP6 mouse assessed as pathological changes in heart at 30 mg/kg/day, po after 3 months by histomorphology; type: organism-based; design: route oral; conditions: in vivo; summary of the method: as §4
Rattus norvegicus [15] = experiment: Prevention of bone loss in ovariectomized rat assessed as increase in number, thickness, area and connectivity of trabecula at 30 mg/kg/day, po after 3 months by histomorphometry Leica Qwin image analysis; type: functional, organism-based; summary of the method: as §3
Mus musculus [16] = experiment: Induction of bone formation in SAMP6 mouse right femora assessed as trabecular resorption surface percentage at 30 mg/kg/day, po measured after 3 months by bone histomorphometry; type: functional, Trabecula; summary of the method: as §1
[17] = Toxicity in po dosed Kunming mouse assessed as mortality treated for 3 days measured after 17 days; type: organism-based; conditions: in vivo
Summary of the method: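 Male and female Kunming mice (18-21 g), six per group (three males, three females), were dosed orally at 500 or 700 (mg/kg)/day for 3 days. They were closely watched for deaths over the 3 dosing days and the following 14 days (17 days in total).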

Rattus norvegicus [18] = experiment: Prevention of bone loss in po dosed ovariectomized rat assessed as increase in number, thickness, area and connectivity of trabecula after 3 months by histomorphometry Leica Qwin image analysis; type: functional, organism-based; summary of the method: as §3
Mus musculus [19] = experiment: Induction of BMP2 expression in SAMP6 mouse bone marrow stroma at 30 mg/kg/day, po after 3 months by immunohistochemical analysis; type: functional, organism-based
Summary of the method: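 SAMP6 mice, 5 months old, male and female, n = 5 per group (3 male, 2 female). Dosed by gavage with compound suspended in 0.5% methylcellulose daily for 3 months; the vehicle group received methylcellulose only. Proximal third of the left femur fixed in 4% neutral paraformaldehyde for 24 h, decalcified in 10% EDTA at 4 °C for 4 weeks, then frozen-sectioned at 5 μm. Stained with rabbit polyclonal anti-BMP-2 and an alkaline phosphatase secondary. BMP-2-positive area was taken as a percentage of bone tissue area, averaged over five fields below the epiphyseal plate.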

Mus musculus [20] = experiment: Toxicity in SAMP6 mouse assessed as pathological changes in lung at 30 mg/kg/day, po after 3 months by histomorphology; type: organism-based; design: route oral; conditions: in vivo; summary of the method: as §4
Mus musculus [21] = experiment: Induction of bone mineral density in SAMP6 mouse assessed as whole body BMD at 30 mg/kg/day, po measured after 2 months
Rattus norvegicus [22] = experiment: Induction of bone formation in ovariectomized rat assessed as decrease in trabecular resorption surface percentage at 15 mg/kg/day, po after 3 months; type: functional, organism-based; conditions: Trabecula; summary of the method: as §3
Mus musculus [23] = experiment: Induction of bone mineral density in SAMP6 mouse assessed as whole body BMD at 10 mg/kg/day, po measured after 1 month; type: functional, organism-based; conditions: 30 mg/kg, in the assay text read “30 mg/kg/day” for “10 mg/kg/day”; summary of the method: as §5
Rattus norvegicus [24] = experiment: Induction of bone formation in ovariectomized rat assessed as decrease in trabecular resorption surface percentage at 30 mg/kg/day, po after 3 months; type: functional, organism-based; conditions: Trabecula; summary of the method: as §3
Mus musculus [25] = experiment: Induction of bone mineral density in SAMP6 mouse assessed as whole body BMD at 30 mg/kg/day, po measured after 3 months; type: functional; summary of the method: as §5
Mus musculus [26] = experiment: Induction of bone mineral density in SAMP6 mouse assessed as spine BMD at 30 mg/kg/day, po measured after 3 months; type: functional; summary of the method: as §5
[27] = Induction of BMP2 expression in mouse calcarial MC3T3-E1 cells stably transfected with mouse BMP2 promotor-luciferase assessed as upregulation rate at 4 uM; type: functional, cell-based
Summary of the method: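 Reporter assay in murine calvarial MC3T3-E1 cells stably carrying the mouse BMP-2 promoter fused to firefly luciferase (pGL4BMP-2). Cells grown in DMEM with 10% heat-inactivated FBS at 37 °C and 5% CO2. Test compounds at 4.0 μM; lovastatin at 0.4 μM as positive control; 0.1% DMSO as negative control. Up-regulation rate = (RLU of test − RLU of negative control)/RLU of negative control × 100.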

SMILES: CC(=O)c1cc2ccccc2s1
- Activity (Mus musculus [1]): 4.95%
- Activity (Rattus norvegicus [2]): Non-toxic
- Activity (Rattus norvegicus [3]): Non-toxic
- Activity (Rattus norvegicus [4]): Active
- Activity (Mus musculus [5]): Non-toxic
- Activity (Rattus norvegicus [6]): Non-toxic
- Activity (Mus musculus [7]): 0.05 g/cm2
- Activity (Mus musculus [8]): Non-toxic
- Activity (Rattus norvegicus [9]): Active
- Activity (Mus musculus [10]): Non-toxic
- Activity (Mus musculus [11]): 5.55 µm
- Activity (Mus musculus [12]): Non-toxic
- Activity (Rattus norvegicus [13]): Non-toxic
- Activity (Mus musculus [14]): Non-toxic
- Activity (Rattus norvegicus [15]): Active
- Activity (Mus musculus [16]): 7.09%
- LD50 at 408 h [17]: > 5000 mg/kg
- Activity (Rattus norvegicus [18]): Dose-dependent effect
- Activity (Mus musculus [19]): Active
- Activity (Mus musculus [20]): Non-toxic
- Activity (Mus musculus [21]): Active
- Activity (Rattus norvegicus [22]): Active
- Activity (Mus musculus [23]): Active
- Activity (Rattus norvegicus [24]): Active
- Activity (Mus musculus [25]): 0.068 g/cm2
- Activity (Mus musculus [26]): 0.086 g/cm2
- Activity [27]: 35.6%
